{"source": "ChEMBL document CHEMBL4715736", "about": "“Identification of anticancer agents based on the thieno[2,3-b]pyridine and 1H-pyrazole molecular scaffolds” (2016)", "type_in_all_cases": "functional", "key": {"[1]": {"test_system": "K562", "experiment": "Growth inhibition of human K562 cells assessed as cell growth at 0.01 uM incubated for 48 hrs by sulforhodamine B assay relative to control", "details": "read-out: Activity"}, "[2]": {"test_system": "NCI-H23", "experiment": "Growth inhibition of human NCI-H23 cells assessed as cell growth at 0.01 uM incubated for 48 hrs by sulforhodamine B assay relative to control", "details": "read-out: Activity"}, "[3]": {"test_system": "HCC 2998", "experiment": "Growth inhibition of human HCC 2998 cells assessed as cell growth at 0.01 uM incubated for 48 hrs by sulforhodamine B assay relative to control", "details": "read-out: Activity", "how_it_was_run": "(§1)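 NCI Developmental Therapeutics Program NCI60 panel. Compounds that were active in the 10 µM one-dose screen went on to dose–response testing. Growth at each concentration is expressed relative to untreated control (100%). GI50 (concentration giving 50% of maximal inhibition of proliferation) and TGI (concentration giving total growth inhibition) were derived from the curves.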"}, "[4]": {"test_system": "OVCAR-8", "experiment": "Growth inhibition of human OVCAR-8 cells assessed as cell growth at 0.01 uM incubated for 48 hrs by sulforhodamine B assay relative to control", "details": "read-out: Activity"}, "[5]": {"test_system": "NCI/ADR-RES", "experiment": "Growth inhibition of human NCI/ADR-RES cells assessed as cell growth at 0.01 uM incubated for 48 hrs by sulforhodamine B assay relative to control", "details": "read-out: Activity"}, "[6]": {"test_system": "786-0", "experiment": "Growth inhibition of human 786-0 cells assessed as cell growth at 0.01 uM incubated for 48 hrs by sulforhodamine B assay relative to control", "details": "read-out: Activity", "how_it_was_run": "as §1"}, "[7]": {"test_system": "PC-3", "experiment": "Growth inhibition of human PC-3 cells assessed as cell growth at 0.01 uM incubated for 48 hrs by sulforhodamine B assay relative to control", "details": "read-out: Activity"}, "[8]": {"test_system": "DU-145", "experiment": "Growth inhibition of human DU-145 cells assessed as cell growth at 0.01 uM incubated for 48 hrs by sulforhodamine B assay relative to control", "details": "read-out: Activity", "how_it_was_run": "as §1"}, "[9]": {"test_system": "MCF7", "experiment": "Growth inhibition of human MCF7 cells assessed as cell growth at 0.01 uM incubated for 48 hrs by sulforhodamine B assay relative to control", "details": "read-out: Activity"}, "[10]": {"test_system": "T47D", "experiment": "Growth inhibition of human T47D cells assessed as cell growth at 0.01 uM incubated for 48 hrs by sulforhodamine B assay relative to control", "details": "read-out: Activity"}, "[11]": {"test_system": "NCI-H322M", "experiment": "Growth inhibition of human NCI-H322M cells assessed as cell growth at 0.1 uM incubated for 48 hrs by sulforhodamine B assay relative to control", "details": "read-out: Activity"}, "[12]": {"test_system": "Malme-3M", "experiment": "Growth inhibition of human Malme-3M cells assessed as cell growth at 0.1 uM incubated for 48 hrs by sulforhodamine B assay relative to control", "details": "read-out: Activity"}, "[13]": {"test_system": "M14", "experiment": "Growth inhibition of human M14 cells assessed as cell growth at 0.1 uM incubated for 48 hrs by sulforhodamine B assay relative to control", "details": "read-out: Activity"}, "[14]": {"test_system": "IGROV-1", "experiment": "Growth inhibition of human IGROV-1 cells assessed as cell growth at 0.1 uM incubated for 48 hrs by sulforhodamine B assay relative to control", "details": "read-out: Activity"}, "[15]": {"test_system": "MDA-MB-231", "experiment": "Growth inhibition of human MDA-MB-231 cells assessed as cell growth at 0.1 uM incubated for 48 hrs by sulforhodamine B assay relative to control", "details": "read-out: Activity"}, "[16]": {"test_system": "SR", "experiment": "Growth inhibition of human SR cells assessed as cell growth at 1 uM incubated for 48 hrs by sulforhodamine B assay relative to control", "details": "read-out: Activity"}, "[17]": {"test_system": "HOP-62", "experiment": "Growth inhibition of human HOP-62 cells assessed as cell growth at 1 uM incubated for 48 hrs by sulforhodamine B assay relative to control", "details": "read-out: Activity"}, "[18]": {"test_system": "HCT-116", "experiment": "Growth inhibition of human HCT-116 cells assessed as cell growth at 1 uM incubated for 48 hrs by sulforhodamine B assay relative to control", "details": "read-out: Activity"}, "[19]": {"test_system": "OVCAR-3", "experiment": "Growth inhibition of human OVCAR-3 cells assessed as cell growth at 1 uM incubated for 48 hrs by sulforhodamine B assay relative to control", "details": "read-out: Activity"}, "[20]": {"test_system": "786-0", "experiment": "Growth inhibition of human 786-0 cells assessed as cell growth at 1 uM incubated for 48 hrs by sulforhodamine B assay relative to control", "details": "read-out: Activity", "how_it_was_run": "as §1"}, "[21]": {"test_system": "PC-3", "experiment": "Growth inhibition of human PC-3 cells assessed as cell growth at 1 uM incubated for 48 hrs by sulforhodamine B assay relative to control", "details": "read-out: Activity"}, "[22]": {"test_system": "MDA-MB-231", "experiment": "Growth inhibition of human MDA-MB-231 cells assessed as cell growth at 1 uM incubated for 48 hrs by sulforhodamine B assay relative to control", "details": "read-out: Activity"}, "[23]": {"test_system": "SNB-19", "experiment": "Growth inhibition of human SNB-19 cells assessed as cell growth at 100 uM incubated for 48 hrs by sulforhodamine B assay relative to control", "details": "read-out: Activity"}, "[24]": {"test_system": "SK-MEL-28", "experiment": "Growth inhibition of human SK-MEL-28 cells assessed as cell growth at 100 uM incubated for 48 hrs by sulforhodamine B assay relative to control", "details": "read-out: Activity"}, "[25]": {"test_system": "SK-MEL-5", "experiment": "Growth inhibition of human SK-MEL-5 cells assessed as cell growth at 100 uM incubated for 48 hrs by sulforhodamine B assay relative to control", "details": "read-out: Activity"}, "[26]": {"test_system": "IGROV-1", "experiment": "Growth inhibition of human IGROV-1 cells assessed as cell growth at 100 uM incubated for 48 hrs by sulforhodamine B assay relative to control", "details": "read-out: Activity"}, "[27]": {"test_system": "OVCAR-3", "experiment": "Growth inhibition of human OVCAR-3 cells assessed as cell growth at 100 uM incubated for 48 hrs by sulforhodamine B assay relative to control", "details": "read-out: Activity"}, "[28]": {"test_system": "OVCAR-5", "experiment": "Growth inhibition of human OVCAR-5 cells assessed as cell growth at 100 uM incubated for 48 hrs by sulforhodamine B assay relative to control", "details": "read-out: Activity"}, "[29]": {"test_system": "A498", "experiment": "Growth inhibition of human A498 cells assessed as cell growth at 100 uM incubated for 48 hrs by sulforhodamine B assay relative to control", "details": "read-out: Activity", "how_it_was_run": "as §1"}, "[30]": {"test_system": "NCI-H522", "experiment": "Growth inhibition of human NCI-H522 cells incubated for 48 hrs by sulforhodamine B assay", "how_it_was_run": "(§2)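 NCI60 panel at the NCI Developmental Therapeutics Program. Only compounds active in the 10 µM screen went to dose-response testing. GI50, the concentration giving 50% of maximal inhibition of proliferation, and TGI, the concentration giving total growth inhibition, were derived from the dose-response curves.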"}, "[31]": {"test_system": "SNB-75", "experiment": "Growth inhibition of human SNB-75 cells incubated for 48 hrs by sulforhodamine B assay", "how_it_was_run": "(§3)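 NCI DTP 60-line human tumour panel. Dose-response curves were run only for ligands active in the initial 10 µM screen. GI50 (concentration giving 50% of maximal inhibition of proliferation) and TGI (concentration giving total growth inhibition) were derived from these curves.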"}, "[32]": {"test_system": "UACC-257", "experiment": "Growth inhibition of human UACC-257 cells incubated for 48 hrs by sulforhodamine B assay", "how_it_was_run": "as §3"}, "[33]": {"test_system": "OVCAR-8", "experiment": "Growth inhibition of human OVCAR-8 cells incubated for 48 hrs by sulforhodamine B assay", "how_it_was_run": "as §3"}, "[34]": {"test_system": "MDA-MB-231", "experiment": "Growth inhibition of human MDA-MB-231 cells incubated for 48 hrs by sulforhodamine B assay", "how_it_was_run": "as §2"}, "[35]": {"test_system": "MDA-MB-468", "experiment": "Growth inhibition of human MDA-MB-468 cells incubated for 48 hrs by sulforhodamine B assay", "how_it_was_run": "as §2"}, "[36]": {"details": "read-out: LC50 (the source's name)"}}, "data": [{"smiles": "Cc1cc(C)c(NC(=O)c2sc3nc4c(cc3c2N)CN(Cc2ccccc2)CC4)c(C)c1", "values": [{"measurement": "growth at 0.01 µM", "setting": "[1]", "result": 108, "unit": "%"}, {"measurement": "growth at 0.01 µM", "setting": "[2]", "result": 102, "unit": "%"}, {"measurement": "growth at 0.01 µM", "setting": "[3]", "result": 105, "unit": "%"}, {"measurement": "growth at 0.01 µM", "setting": "[4]", "result": 101, "unit": "%"}, {"measurement": "growth at 0.01 µM", "setting": "[5]", "result": 104, "unit": "%"}, {"measurement": "growth at 0.01 µM", "setting": "[6]", "result": 91, "unit": "%"}, {"measurement": "growth at 0.01 µM", "setting": "[7]", "result": 94, "unit": "%"}, {"measurement": "growth at 0.01 µM", "setting": "[8]", "result": 104, "unit": "%"}, {"measurement": "growth at 0.01 µM", "setting": "[9]", "result": 86, "unit": "%"}, {"measurement": "growth at 0.01 µM", "setting": "[10]", "result": 90, "unit": "%"}, {"measurement": "growth at 0.1 µM", "setting": "[11]", "result": 97, "unit": "%"}, {"measurement": "growth at 0.1 µM", "setting": "[12]", "result": 102, "unit": "%"}, {"measurement": "growth at 0.1 µM", "setting": "[13]", "result": 94, "unit": "%"}, {"measurement": "growth at 0.1 µM", "setting": "[14]", "result": 94, "unit": "%"}, {"measurement": "growth at 0.1 µM", "setting": "[15]", "result": 101, "unit": "%"}, {"measurement": "growth at 1 µM", "setting": "[16]", "result": 68, "unit": "%"}, {"measurement": "growth at 1 µM", "setting": "[17]", "result": 81, "unit": "%"}, {"measurement": "growth at 1 µM", "setting": "[18]", "result": 79, "unit": "%"}, {"measurement": "growth at 1 µM", "setting": "[19]", "result": 76, "unit": "%"}, {"measurement": "growth at 1 µM", "setting": "[20]", "result": 82, "unit": "%"}, {"measurement": "growth at 1 µM", "setting": "[21]", "result": 75, "unit": "%"}, {"measurement": "growth at 1 µM", "setting": "[22]", "result": 89, "unit": "%"}, {"measurement": "growth at 100 µM", "setting": "[23]", "result": 25, "unit": "%"}, {"measurement": "growth at 100 µM", "setting": "[24]", "result": -30, "unit": "%"}, {"measurement": "growth at 100 µM", "setting": "[25]", "result": -49, "unit": "%"}, {"measurement": "growth at 100 µM", "setting": "[26]", "result": 5, "unit": "%"}, {"measurement": "growth at 100 µM", "setting": "[27]", "result": -47, "unit": "%"}, {"measurement": "growth at 100 µM", "setting": "[28]", "result": 14, "unit": "%"}, {"measurement": "growth at 100 µM", "setting": "[29]", "result": -2, "unit": "%"}, {"measurement": "GI50", "setting": "[30]", "result": 1.6, "unit": "µM"}, {"measurement": "LC50", "setting": "[30]", "result": "> 100", "unit": "µM"}, {"measurement": "TGI", "setting": "[30]", "result": 6.83, "unit": "µM"}, {"measurement": "GI50", "setting": "[31]", "result": 2.35, "unit": "µM"}, {"measurement": "LC50", "setting": "[31]", "result": "> 100", "unit": "µM"}, {"measurement": "TGI", "setting": "[31]", "result": 11, "unit": "µM"}, {"measurement": "GI50", "setting": "[32]", "result": 6.71, "unit": "µM"}, {"measurement": "LC50 (concentration killing 50% of cells)", "setting": "[32]", "result": "> 100", "unit": "µM"}, {"measurement": "TGI", "setting": "[32]", "result": "> 100", "unit": "µM"}, {"measurement": "GI50", "setting": "[33]", "result": 4.72, "unit": "µM"}, {"measurement": "TGI", "setting": "[33]", "result": "> 100", "unit": "µM"}, {"measurement": "CC50", "setting": "[33]; [36]", "result": "> 100", "unit": "µM"}, {"measurement": "GI50", "setting": "[34]", "result": 5.75, "unit": "µM"}, {"measurement": "TGI", "setting": "[34]", "result": 58.9, "unit": "µM"}, {"measurement": "CC50", "setting": "[34]; [36]", "result": "> 100", "unit": "µM"}, {"measurement": "GI50", "setting": "[35]", "result": 1.78, "unit": "µM"}, {"measurement": "TGI", "setting": "[35]", "result": 88.7, "unit": "µM"}, {"measurement": "CC50", "setting": "[35]; [36]", "result": "> 100", "unit": "µM"}]}]}
